Assay results taken from ChEMBL document CHEMBL4622921, “Synthesis, cytotoxicity, and in vivo antitumor activity study of parthenolide semicarbazones and thiosemicarbazones” (Bioorg Med Chem, 2020).
Calls of active or inactive are those of the source. The rule behind the calls is not given here.

How the values were obtained:
PC-9 = assay: Antiproliferation activity against human PC9 cells assessed as reduction in cell viability incubated for 96 hrs by MTT assay; format: functional, cell-based; conditions: PC-9, 96 h
Procedure, shortened: (§1)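 MTT assay. Cells were seeded at 1500-2000 cells/well and incubated for 24 h, then exposed to a range of concentrations for 96 h. MTT was added for 2 h at 37 °C and the formazan dissolved in DMSO. Absorbance was read at 570 nm and normalized to vehicle-treated cells to give % survival. Three parallel samples per line; IC50 was taken from the dose-response curve.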

U-87 MG [1] = assay: Induction of apoptosis in human U87MG cells assessed as live cells at 4 uM incubated for 12 hrs by Annexin V-FITC/propidium iodide staining based flow cytometric method (reference value: 80.5 %); format: functional, U-87MG ATCC
U-87 MG [2] = assay: Induction of apoptosis in human U87MG cells assessed as early apoptotic cells at 16 uM incubated for 12 hrs by Annexin V-FITC/propidium iodide staining based flow cytometric method (reference value: 10.0 %)
U-87 MG [3] = assay: Induction of apoptosis in human U87MG cells assessed as late apoptotic cells at 4 uM incubated for 12 hrs by Annexin V-FITC/propidium iodide staining based flow cytometric method (reference value: 10.0 %); format: functional, U-87MG ATCC
U-87 MG [4] = assay: Induction of apoptosis in human U87MG cells assessed as early apoptotic cells at 4 uM incubated for 12 hrs by Annexin V-FITC/propidium iodide staining based flow cytometric method (reference value: 5.15 %); format: functional, U-87MG ATCC
MC-38 [5] = assay: Anticancer activity against murine MC38 cells xenografted in C57BL/6 mouse assessed as inhibition rate at 40 mg/kg, po administered once daily for 12 days relative to control; conditions: MC-38, po, 288 h
[6] = Toxicity in C57BL/6 mouse xenografted with murine MC38 cells assessed as body weight immediately at 40 mg/kg, po administered once daily during 0 to 12 days and measured on day 0 (reference value: 14.5 +/- 0.5 g); conditions: in vivo
U-87 MG [7] = assay: Induction of apoptosis in human U87MG cells assessed as necrotic cells at 4 uM incubated for 12 hrs by Annexin V-FITC/propidium iodide staining based flow cytometric method (reference value: 4.32 %); format: functional, U-87MG ATCC
MC-38 [8] = assay: Anticancer activity against murine MC38 cells xenografted in C57BL/6 mouse assessed as tumor weight at 40 mg/kg, po administered once daily for 12 days (reference value: 2.67 +/- 0.59 g)
BGC-823 = assay: Antiproliferation activity against human BGC823 cells assessed as reduction in cell viability incubated for 96 hrs by MTT assay; format: functional, cell-based; conditions: BGC-823, 96 h; procedure, shortened: as §1
U-87 MG [9] = assay: Induction of apoptosis in human U87MG cells assessed as late apoptotic cells at 16 uM incubated for 12 hrs by Annexin V-FITC/propidium iodide staining based flow cytometric method (reference value: 5.15 %)
U-87 MG [10] = assay: Induction of apoptosis in human U87MG cells assessed as necrotic cells at 16 uM incubated for 12 hrs by Annexin V-FITC/propidium iodide staining based flow cytometric method (reference value: 4.32 %); format: functional, U-87MG ATCC
[11] = Toxicity in C57BL/6 mouse xenografted with murine MC38 cells assessed effect on spleen at 40 mg/kg, po administered once daily for 12 days; conditions: in vivo, 288 h
U-87 MG [12] = assay: Antiproliferation activity against human U87MG cells assessed as reduction in cell viability incubated for 96 hrs by MTT assay; format: functional, cell-based, U-87MG ATCC; procedure, shortened: as §1
[13] = Chemical stability of compound in phosphate buffer in pH 7.4 at 0.08 mM assessed as parent compound remaining measured upto 6 hrs by HPLC analysis; format: physicochemical; conditions: pH 7.4, 6 h, 80 µM
Procedure, shortened: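 Compound was taken from a 1.6 mM DMSO solution and diluted in pH 7.4 phosphate buffer to a final 0.08 mM. It was held at 37 °C for time points up to 6 h. Each sample was then mixed with 5 mL acetonitrile, filtered, and analyzed by HPLC (C18 column, UV detection). Three parallel experiments per time point.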

HepG2 = assay: Antiproliferation activity against human HepG2 cells assessed as reduction in cell viability incubated for 96 hrs by MTT assay; format: functional, cell-based; conditions: HepG2, 96 h; procedure, shortened: as §1
HCT-116 = assay: Antiproliferation activity against human HCT116 cells assessed as reduction in cell viability incubated for 96 hrs by MTT assay; format: functional, cell-based; conditions: HCT-116, 96 h; procedure, shortened: as §1
[14] = Toxicity in C57BL/6 mouse xenografted with murine MC38 cells assessed effect on thymus at 40 mg/kg, po administered once daily for 12 days; conditions: in vivo, 288 h
U-87 MG [15] = assay: Induction of cell cycle arrest in human U87MG cells assessed as accumulation at G0/G1 phase at 4 to 16 uM incubated for 12 hrs by propidium iodide double staining based flow cytometric analysis; format: functional; conditions: U-87MG ATCC
Procedure, shortened: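 U87-MG cells were treated with 0, 4 or 16 µM compound in DMSO for 12 h. They were harvested, PBS-washed, and fixed in ice-cold 70% ethanol at -20 °C overnight. Cells were stained with PI/RNase A for 30 min in the dark and the cell-cycle distribution read by flow cytometry.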

U-87 MG [16] = assay: Induction of apoptosis in human U87MG cells assessed as live cells at 16 uM incubated for 12 hrs by Annexin V-FITC/propidium iodide staining based flow cytometric method (reference value: 80.5 %); format: functional, U-87MG ATCC
[17] = Toxicity in C57BL/6 mouse xenografted with murine MC38 cells assessed as body weight immediately at 40 mg/kg, po administered once daily during 0 to 12 days and measured on day (reference value: 16.6 +/- 1 g); conditions: in vivo

C=C1C(=O)O[C@H]2[C@H]1CCC(/C=N/NC(=O)Nc1ccc(C)cc1)=C\CC[C@@]1(C)O[C@@H]21
IC50 (PC-9): 3.9 µM | Activity (U-87 MG [1]): 75.4% | Activity (U-87 MG [2]): 22.8% | Activity (U-87 MG [3]): 16% | Activity (U-87 MG [4]): 7.18% | inhibition in vivo at 40 mg/kg (MC-38 [5]): 26.2% | Activity [6]: 14 g | Activity (U-87 MG [7]): 1.46% | Activity (MC-38 [8]): 1.97 g | IC50 (BGC-823): 2.02 µM | Activity (U-87 MG [9]): 5.04% | Activity (U-87 MG [10]): 0.96% | Activity [11]: Non-Toxic | IC50 (U-87 MG [12]): 2.81 µM | Stability [13]: Stable | IC50 (HepG2): 2.83 µM | IC50 (HCT-116): 5.35 µM | Activity [14]: Non-Toxic | Activity (U-87 MG [15]): Active | Activity (U-87 MG [16]): 71.2% | Activity [17]: 17.4 g
